Assays:
Enterovirus C [1] = assay: Incorporation of Poliovirus RNA dependent RNA polymerase into sym/sub-C primer
Outline: (§1)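 NTP was 10–250 µM; reactions ran 2 min at 30 °C and were quenched with EDTA. Products were resolved by 20% denaturing PAGE. Initial rates came from the elongated fraction, and kcat and KM from Lineweaver–Burk plots (mean ± SD, n = 3).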

Enterovirus C [2] = assay: Antiviral activity against poliovirus infected HeLa S3 cells assessed as plaque formation at 0.5 mM relative to control; type: functional
Outline: (§2)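 HeLa S3 cells (DMEM/F-12, 2% dialyzed FBS) were pretreated with nucleoside for 1 h at 37 °C in 1% DMSO final. Cells were infected with poliovirus (1 × 10⁶ PFU in PBS) for 15 min at 23 °C, then kept 6 h at 37 °C with nucleoside. Cell-associated virus was released by three freeze–thaw cycles and titred by plaque assay on HeLa S3 (1% low-melting agarose overlay, 2 days, crystal violet). Titre is given as % of untreated control.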

Enterovirus C [3] = assay: Antiviral activity against poliovirus infected HeLa S3 cells assessed as plaque formation at 2 mM; type: functional; outline: as §2
Enterovirus C [4] = assay: Incorporation of Poliovirus RNA dependent RNA polymerase into sym/sub-U primer; outline: as §1
Enterovirus C [5] = assay: Ratio of kcat/Km of Poliovirus RNA dependent RNA polymerase incorporation into sym/sub-C primer relative to control; set-up: unit not given here
Enterovirus C [6] = assay: Ratio of kcat/Km of Poliovirus RNA dependent RNA polymerase incorporation into sym/sub-U primer; set-up: unit not given here

| SMILES | Km (Enterovirus C [1]) | kcat (Enterovirus C [1]) | Activity (Enterovirus C [2]) | Activity (Enterovirus C [3]) | Km (Enterovirus C [4]) | kcat (Enterovirus C [4]) | kcat/Km (Enterovirus C [5]) | kcat/Km (Enterovirus C [6]) |
| --- | --- | --- | --- | --- | --- | --- | --- | --- |
| Nc1ncnc2c1ncn2[C@@H]1O[C@H](COP(=O)(O)OP(=O)(O)OP(=O)(O)O)[C@@H](O)[C@H]1O | 110 µM | 0.82 10^-4/s | – | – | – | – | – | – |
| CC#Cc1cn([C@@H]2O[C@H](CO)[C@@H](O)[C@H]2O)nc1C(N)=O | – | – | 94% | 57% | – | – | – | – |
| NC(=O)c1ncn([C@@H]2O[C@H](COP(=O)(O)OP(=O)(O)OP(=O)(O)O)[C@@H](O)[C@H]2O)n1 | 69 µM | 5.8 10^-4/s | – | – | 34 µM | 3.7 10^-4/s | – | – |
| NC(=O)c1nn([C@@H]2O[C@H](CO)[C@@H](O)[C@H]2O)cc1I | – | – | 76% | 68% | – | – | – | – |
| NC(=O)c1nn([C@@H]2O[C@H](CO)[C@@H](O)[C@H]2O)cc1C#Cc1ccccc1 | – | – | 122% | – | – | – | – | – |
| NC(=O)c1nn([C@@H]2O[C@H](COP(=O)(O)OP(=O)(O)OP(=O)(O)O)[C@@H](O)[C@H]2O)cc1I | 40 µM | 1.8 10^-4/s | – | – | 24 µM | 4.7 10^-4/s | 4.4 | 20 |
| CC#Cc1cn([C@@H]2O[C@H](COP(=O)(O)OP(=O)(O)OP(=O)(O)O)[C@@H](O)[C@H]2O)nc1C(N)=O | 51 µM | 1.3 10^-4/s | – | – | 35 µM | 3.1 10^-4/s | 2.6 | 9.1 |
| Nc1nc2c(ncn2[C@@H]2O[C@H](COP(=O)(O)OP(=O)(O)OP(=O)(O)O)[C@@H](O)[C@H]2O)c(=O)[nH]1 | – | – | – | – | 56 µM | 5 10^-4/s | – | – |
| NC(=O)c1ncn([C@@H]2O[C@H](CO)[C@@H](O)[C@H]2O)n1 [RIBAVIRIN] | – | – | 40% | 4% | – | – | – | – |

Reference: ChEMBL document CHEMBL1140696, “Effects of introduction of hydrophobic group on ribavirin base on mutation induction and anti-RNA viral activity” (2008)
